In ChEMBL document CHEMBL2176954, “General synthesis of β-alanine-containing spider polyamine toxins and discovery of nephila polyamine toxins 1 and 8 as highly potent inhibitors of ionotropic glutamate receptors” (J Med Chem, 2012) one finds IC50 data, which are given here for six compounds.

Holding throughout (format): functional, cell-based, Oocyte
Test [1] concerns the target Glutamate receptor ionotropic, NMDA 2A (Rattus norvegicus, UniProt P35439+Q00959). The test is described as follows: Antagonist activity at rat glutamate N1/2A receptor expressed in Xenopus oocytes at membrane potential -60 mV by two-electrode voltage-clamp electrophysiology assay. The gist of the method: (§1)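 Two-electrode voltage clamp at −60 mV on oocytes expressing the iGlu receptor subtype. Cells first received a maximally effective agonist concentration, then increasing toxin concentrations co-applied with agonist. IC50 values are means from 6 to 12 experiments, reported with 95% confidence intervals.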

Test [2] deals with T1, Glutamate receptor ionotropic, kainate 1 (Rattus norvegicus, UniProt P22756). The test can be described thus: Antagonist activity at rat GluK1 receptor expressed in Xenopus oocytes at membrane potential -60 mV by two-electrode voltage-clamp electrophysiology assay. The method, boiled down:
as §1

A further test deals with Glutamate receptor 1 (Rattus norvegicus, UniProt P19490). The test is described as follows: Antagonist activity at rat GluA1 receptor expressed in Xenopus oocytes at membrane potential -60 mV by two-electrode voltage-clamp electrophysiology assay. The method, boiled down:
as §1

For test [3], the target named is T1, Glutamate receptor ionotropic, kainate 1. The test is described as follows: Antagonist activity at rat GluK1 receptor expressed in Xenopus oocytes by two-electrode voltage-clamp at membrane potential -60 to -80 mV electrophysiology assay. The method, boiled down: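 GluK1-expressing oocytes were clamped by two-electrode voltage clamp and given a maximally effective agonist concentration, then increasing toxin concentrations plus agonist. IC50 was determined at −60 mV and at −80 mV to assess voltage dependence of block. Values at −60 mV are means of 6 to 12 experiments.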

T1 sequence (P22756 whole entry): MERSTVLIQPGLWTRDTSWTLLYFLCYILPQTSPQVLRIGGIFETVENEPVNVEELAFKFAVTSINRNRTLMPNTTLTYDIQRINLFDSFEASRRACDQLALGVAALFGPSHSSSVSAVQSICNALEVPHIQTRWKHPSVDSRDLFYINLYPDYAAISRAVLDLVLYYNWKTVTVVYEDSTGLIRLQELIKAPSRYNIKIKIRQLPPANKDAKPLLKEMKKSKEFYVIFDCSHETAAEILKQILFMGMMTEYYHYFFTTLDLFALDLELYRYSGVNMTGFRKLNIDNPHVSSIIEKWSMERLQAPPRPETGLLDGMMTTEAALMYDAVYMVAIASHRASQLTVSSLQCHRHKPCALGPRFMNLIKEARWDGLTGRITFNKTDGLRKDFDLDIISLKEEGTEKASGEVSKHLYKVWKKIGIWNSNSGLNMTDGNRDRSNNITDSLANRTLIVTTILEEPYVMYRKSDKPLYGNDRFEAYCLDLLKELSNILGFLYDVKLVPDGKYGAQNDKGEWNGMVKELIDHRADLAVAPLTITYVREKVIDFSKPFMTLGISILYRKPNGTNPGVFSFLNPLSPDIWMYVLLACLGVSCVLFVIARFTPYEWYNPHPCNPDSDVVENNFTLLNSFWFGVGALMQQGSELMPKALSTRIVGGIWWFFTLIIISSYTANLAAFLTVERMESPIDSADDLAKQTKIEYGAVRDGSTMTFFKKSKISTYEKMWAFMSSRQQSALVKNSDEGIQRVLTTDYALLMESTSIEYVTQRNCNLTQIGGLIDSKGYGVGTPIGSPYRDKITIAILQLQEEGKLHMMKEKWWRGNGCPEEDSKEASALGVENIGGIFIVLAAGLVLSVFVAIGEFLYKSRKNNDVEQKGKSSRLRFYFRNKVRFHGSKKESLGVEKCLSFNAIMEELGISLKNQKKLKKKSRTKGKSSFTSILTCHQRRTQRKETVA
Glutamate receptor ionotropic, NMDA 2A, sequence (Q00959 whole entry, one chain of several): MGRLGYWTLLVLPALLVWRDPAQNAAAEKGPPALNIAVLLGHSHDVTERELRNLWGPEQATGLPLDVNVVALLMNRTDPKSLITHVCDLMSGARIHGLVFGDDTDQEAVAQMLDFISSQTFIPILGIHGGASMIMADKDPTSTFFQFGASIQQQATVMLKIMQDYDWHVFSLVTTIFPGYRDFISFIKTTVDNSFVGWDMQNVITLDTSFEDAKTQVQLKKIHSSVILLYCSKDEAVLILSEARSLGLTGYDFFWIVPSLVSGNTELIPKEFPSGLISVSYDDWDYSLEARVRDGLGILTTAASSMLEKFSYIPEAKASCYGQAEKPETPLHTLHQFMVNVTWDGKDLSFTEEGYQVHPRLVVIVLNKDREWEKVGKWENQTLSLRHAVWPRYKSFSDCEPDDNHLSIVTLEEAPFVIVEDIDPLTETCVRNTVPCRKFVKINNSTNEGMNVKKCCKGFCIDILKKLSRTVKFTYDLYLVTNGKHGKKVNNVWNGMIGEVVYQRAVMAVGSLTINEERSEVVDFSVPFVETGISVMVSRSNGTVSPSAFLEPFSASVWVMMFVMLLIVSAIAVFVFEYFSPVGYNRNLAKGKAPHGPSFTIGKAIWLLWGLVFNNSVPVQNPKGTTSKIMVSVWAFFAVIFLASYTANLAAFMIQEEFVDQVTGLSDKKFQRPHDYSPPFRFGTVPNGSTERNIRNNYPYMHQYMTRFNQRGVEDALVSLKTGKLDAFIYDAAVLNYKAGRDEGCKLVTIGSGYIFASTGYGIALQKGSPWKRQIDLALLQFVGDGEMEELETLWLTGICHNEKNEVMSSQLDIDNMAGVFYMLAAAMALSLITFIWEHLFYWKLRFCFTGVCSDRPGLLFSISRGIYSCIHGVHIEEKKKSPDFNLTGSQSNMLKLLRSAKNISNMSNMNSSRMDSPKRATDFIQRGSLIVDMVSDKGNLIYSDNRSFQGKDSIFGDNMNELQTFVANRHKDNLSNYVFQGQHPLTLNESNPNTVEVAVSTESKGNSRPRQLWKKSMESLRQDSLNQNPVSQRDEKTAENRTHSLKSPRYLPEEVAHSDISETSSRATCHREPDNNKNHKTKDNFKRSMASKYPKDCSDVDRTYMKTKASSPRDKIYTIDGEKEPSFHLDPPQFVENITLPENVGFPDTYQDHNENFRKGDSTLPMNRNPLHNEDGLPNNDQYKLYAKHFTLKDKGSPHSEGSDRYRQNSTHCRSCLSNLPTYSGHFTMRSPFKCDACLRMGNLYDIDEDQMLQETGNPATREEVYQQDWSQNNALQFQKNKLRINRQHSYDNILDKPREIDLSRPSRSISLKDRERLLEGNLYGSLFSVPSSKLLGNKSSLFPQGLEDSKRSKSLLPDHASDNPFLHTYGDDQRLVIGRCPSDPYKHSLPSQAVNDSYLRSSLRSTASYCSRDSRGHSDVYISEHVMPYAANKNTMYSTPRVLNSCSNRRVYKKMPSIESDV
Glutamate receptor 1, sequence (P19490 whole entry): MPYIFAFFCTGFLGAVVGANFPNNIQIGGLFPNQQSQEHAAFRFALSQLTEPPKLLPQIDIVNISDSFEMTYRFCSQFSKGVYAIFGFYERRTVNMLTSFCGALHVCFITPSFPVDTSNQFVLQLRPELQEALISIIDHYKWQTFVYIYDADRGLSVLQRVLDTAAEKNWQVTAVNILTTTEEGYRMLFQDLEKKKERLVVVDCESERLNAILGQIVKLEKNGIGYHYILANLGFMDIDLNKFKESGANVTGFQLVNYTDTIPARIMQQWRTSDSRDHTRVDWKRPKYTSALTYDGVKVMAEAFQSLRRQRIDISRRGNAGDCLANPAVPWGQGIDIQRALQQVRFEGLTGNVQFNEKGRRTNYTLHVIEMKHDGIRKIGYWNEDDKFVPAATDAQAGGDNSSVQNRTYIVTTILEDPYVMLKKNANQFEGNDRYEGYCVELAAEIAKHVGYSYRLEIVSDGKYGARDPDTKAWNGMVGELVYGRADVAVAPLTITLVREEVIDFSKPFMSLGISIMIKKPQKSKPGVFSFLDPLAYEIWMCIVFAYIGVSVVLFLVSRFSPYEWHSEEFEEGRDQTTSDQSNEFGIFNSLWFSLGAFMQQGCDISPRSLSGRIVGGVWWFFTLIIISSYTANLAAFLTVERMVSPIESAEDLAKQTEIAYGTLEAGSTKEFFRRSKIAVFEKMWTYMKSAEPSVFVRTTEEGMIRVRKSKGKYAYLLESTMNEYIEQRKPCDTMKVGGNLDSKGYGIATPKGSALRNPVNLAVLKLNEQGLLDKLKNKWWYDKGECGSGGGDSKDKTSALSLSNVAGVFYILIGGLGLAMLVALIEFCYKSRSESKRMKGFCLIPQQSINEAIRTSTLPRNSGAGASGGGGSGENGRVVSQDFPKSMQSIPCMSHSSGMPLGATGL

Regarding `NCCCNCCCCNCCC(=O)NCCCCCNC(=O)[C@H](CC(N)=O)NC(=O)Cc1ccc(O)cc1O` [JORO SPIDER TOXIN 3], the IC50 in test [1] was 1710 nM; in test [2], 19 nM; at Glutamate receptor 1 it was 65 nM.

Take `NCCCNCCCCNCCC(=O)NCCCCCNC(=O)[C@H](CC(N)=O)NC(=O)Cc1c[nH]c2ccccc12`: the IC50 came out at 150 nM in test [1], 0.82 nM in test [2], 0.28 nM in test [3] and 27 nM against Glutamate receptor 1.

For the compound `NCCCNCCCCNCCC(=O)NCCCCCNC(=O)[C@H](CC(N)=O)NC(=O)Cc1c[nH]c2cccc(O)c12`, the half-maximal inhibitory concentration (IC50) in test [1] stood at 1390 nM; in test [2] it was 0.33 nM; in test [3], 0.19 nM; at Glutamate receptor 1 it was 51 nM.

On to `N=C(N)NCCC[C@H](N)C(=O)NCCCNCCCNCCCCCNC(=O)[C@H](CC(N)=O)NC(=O)Cc1ccc(O)cc1O`, for which the half-maximal inhibitory concentration (IC50) in test [1] is 177 nM; at Glutamate receptor 1, 135 nM.

Take `N=C(N)NCCC[C@H](N)C(=O)NCCCCNCCC(=O)NCCCCCNC(=O)[C@H](CC(N)=O)NC(=O)Cc1ccc(O)cc1O` [NEPHILA SPIDER TOXIN 3]: the figures for the IC50 (in test [1]; in test [2]; at Glutamate receptor 1) were 5410 nM, 164 nM and 137 nM, respectively.

Turning to `C[C@H](NC(=O)CNC(=O)[C@@H](N)CCCNC(=N)N)C(=O)NCCCCNCCC(=O)NCCCCCNC(=O)[C@H](CC(N)=O)NC(=O)Cc1ccc(O)cc1O`, the results for the IC50 (in test [1]; in test [2]; against Glutamate receptor 1) were over 10000 nM, 2580 nM and 1080 nM, respectively.
